In general, MIC refers to the least concentration at which growth counts as inhibited.

SMILES strings stand for the structures.

The results in this text go back to ChEMBL document CHEMBL3085737, “Inducing secondary metabolite production by the endophytic fungus Fusarium tricinctum through coculture with Bacillus subtilis” (2013).

Holding throughout (assay type): functional
Assay [1] concerns Staphylococcus aureus. The assay can be described thus: Antibacterial activity against Staphylococcus aureus ATCC 29213 assessed as growth inhibition by broth microdilution method. In short, it runs like this: (§1)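 MIC by broth microdilution following CLSI guidelines; inoculum made by direct colony suspension, 5 × 10^5 CFU/mL after the final dilution. Compounds were added from a 10 mg/mL DMSO stock, tested up to 64 μg/mL, giving 0.64% final DMSO at the top concentration. Growth was read as OD600 in a microtiter plate reader.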
For orientation: Broth dilution looks for growth in wells or tubes with falling amounts of substance.

A further assay has as its system Enterococcus faecalis. The assay can be described thus: Antibacterial activity against multidrug and vancomycin-resistant Enterococcus faecalis UW 2689 assessed as growth inhibition by broth microdilution method. In short, it runs like this: (§2)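 MIC by broth microdilution following CLSI guidelines. Inoculum made by direct colony suspension, giving 5 × 10^5 CFU/mL after the last dilution step. Compounds dosed from 10 mg/mL DMSO stocks up to 64 μg/mL top concentration, where final DMSO was 0.64%. Growth read as OD600 in a microtiter plate reader.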

The test system of another assay is Streptococcus pneumoniae. The assay can be described thus: Antibacterial activity against Streptococcus pneumoniae ATCC 49619 assessed as growth inhibition by broth microdilution method. Summed up: as §1
In assay [2] the test system is Staphylococcus aureus. As to the kind of experiment: Antibacterial activity against multidrug and methicillin-resistant Staphylococcus aureus 25697 assessed as growth inhibition by broth microdilution method. In short, it runs like this: as §2
The test system of another assay is Bacillus subtilis. The assay can be described thus: Antibacterial activity against Bacillus subtilis 168 trpC2 assessed as growth inhibition by broth microdilution method. The note with it: subsp. subtilis str. 168. In short, it runs like this:
as §1

Another assay concerns Escherichia coli. The assay can be described thus: Antibacterial activity against Escherichia coli ATCC 25922 assessed as growth inhibition by broth microdilution method. Summed up:
as §1

For a further assay, the system named is Pseudomonas aeruginosa. The assay can be described thus: Antibacterial activity against multidrug-resistant Pseudomonas aeruginosa B 63230 assessed as growth inhibition by broth microdilution method. Summed up: as §2

As to `CC[C@H](C)[C@H]1C(=O)O[C@H](C(C)C)C(=O)N(C)[C@@H](C(C)C)C(=O)O[C@H](C(C)C)C(=O)N(C)[C@@H](C(C)C)C(=O)O[C@H](C(C)C)C(=O)N1C` [ENNIATIN B1], the MIC is 8 µg/mL with Staphylococcus aureus [1]; 8 µg/mL in the assay with Enterococcus faecalis; 4 µg/mL in the assay on Streptococcus pneumoniae; 8 µg/mL in the assay with Staphylococcus aureus [2]; 16 µg/mL with Bacillus subtilis; above 64 µg/mL with Escherichia coli. Moreover, the MIC in the assay on Pseudomonas aeruginosa is above 64 µg/mL.

Take `CC(=O)C[C@@H](O)Cc1cc2cc(O)cc(O)c2c(=O)o1`: the MIC in the assay on Staphylococcus aureus [1], in the assay on Enterococcus faecalis, with Streptococcus pneumoniae, with Staphylococcus aureus [2], in the assay on Bacillus subtilis and with Escherichia coli was above 64 µg/mL each time. For the same compound, the MIC with Pseudomonas aeruginosa is above 64 µg/mL.

Take `CN(C)[C@@H]1C(O)=C(C(N)=O)C(=O)[C@@]2(O)C(O)=C3C(=O)c4c(O)cccc4[C@@](C)(O)[C@H]3C[C@@H]12` [TETRACYCLINE]: the MIC in the assay with Staphylococcus aureus [1] was found to be 0.25 µg/mL; with Enterococcus faecalis, 64 µg/mL; in the assay on Streptococcus pneumoniae, 0.0625 µg/mL; with Staphylococcus aureus [2], 32 µg/mL; in the assay on Bacillus subtilis, 4 µg/mL; in the assay with Escherichia coli it was 0.5 µg/mL. In the assay on Pseudomonas aeruginosa, the MIC was 32 µg/mL.

For `Cc1cc(=O)cc(Cc2cc(O)cc(O)c2)o1`, the MIC in the assay with Staphylococcus aureus [1], with Enterococcus faecalis, in the assay with Streptococcus pneumoniae, in the assay with Staphylococcus aureus [2], in the assay on Bacillus subtilis and in the assay on Escherichia coli was above 64 µg/mL in each case. Besides, the MIC with Pseudomonas aeruginosa was above 64 µg/mL.

For `COC(=O)c1oc(=O)c2c(O)c3c(=O)cc(C)oc3cc2c1O`, the MIC with Staphylococcus aureus [1] was 2 µg/mL; in the assay with Enterococcus faecalis it was 8 µg/mL; with Streptococcus pneumoniae, 4 µg/mL; in the assay with Staphylococcus aureus [2], 2 µg/mL; with Bacillus subtilis it was 8 µg/mL; in the assay with Escherichia coli, above 64 µg/mL. Also, the MIC in the assay with Pseudomonas aeruginosa is above 64 µg/mL.

In the case of `C[C@@H](O)C[C@@H](O)Cc1cc2cc(O)cc(O)c2c(=O)o1`, the MIC in the assay on Staphylococcus aureus [1], with Enterococcus faecalis, in the assay with Streptococcus pneumoniae, in the assay on Staphylococcus aureus [2], in the assay with Bacillus subtilis and with Escherichia coli was above 64 µg/mL throughout. Further, in the assay on Pseudomonas aeruginosa, the MIC was above 64 µg/mL.

As to `CC(C)[C@H]1C(=O)O[C@H](C(C)C)C(=O)N(C)[C@@H](C(C)C)C(=O)O[C@H](C(C)C)C(=O)N(C)[C@@H](C(C)C)C(=O)O[C@H](C(C)C)C(=O)N1C` [ENNIATIN B], the MIC is above 64 µg/mL in the assay on Staphylococcus aureus [1]; above 64 µg/mL in the assay on Enterococcus faecalis; 16 µg/mL with Streptococcus pneumoniae; above 64 µg/mL in the assay on Staphylococcus aureus [2]; above 64 µg/mL with Bacillus subtilis; above 64 µg/mL with Escherichia coli. In addition, the minimal inhibitory concentration (MIC) in the assay with Pseudomonas aeruginosa is above 64 µg/mL.

On to `O=C(O)c1cn(C2CC2)c2cc(N3CCNCC3)c(F)cc2c1=O` [CIPROFLOXACIN], for which the MIC in the assay with Staphylococcus aureus [1] was 0.0625 µg/mL; in the assay with Enterococcus faecalis it was 16 µg/mL; in the assay with Streptococcus pneumoniae, 0.25 µg/mL; in the assay with Staphylococcus aureus [2], 8 µg/mL; in the assay with Bacillus subtilis it was 0.16 µg/mL; in the assay with Pseudomonas aeruginosa, 16 µg/mL.

Take `C=C1NC(=O)C(C)C(CCC(C)C(=O)/C=C/C(C)=C/CCC(C)CCCCCC)OC(=O)C(CCC(N)=O)NC(=O)C(C)CNC1=O` (stereo not drawn): the MIC with Staphylococcus aureus [1], with Enterococcus faecalis, with Streptococcus pneumoniae, with Staphylococcus aureus [2], with Bacillus subtilis and in the assay on Escherichia coli was above 64 µg/mL throughout. In addition, the MIC in the assay on Pseudomonas aeruginosa was above 64 µg/mL.

Turning to `O=C(O)CNc1ccccc1C(=O)O`, the MIC with Staphylococcus aureus [1], in the assay with Enterococcus faecalis, in the assay with Streptococcus pneumoniae, with Staphylococcus aureus [2], with Bacillus subtilis and with Escherichia coli was above 64 µg/mL each time. For the same compound, the MIC with Pseudomonas aeruginosa was above 64 µg/mL.

Take `CN[C@H](CC(C)C)C(=O)N[C@H]1C(=O)N[C@@H](CC(N)=O)C(=O)N[C@H]2C(=O)N[C@H]3C(=O)N[C@H](C(=O)N[C@H](C(=O)O)c4cc(O)cc(O)c4-c4cc3ccc4O)[C@H](O)c3ccc(c(Cl)c3)Oc3cc2cc(c3O[C@@H]2O[C@H](CO)[C@@H](O)[C@H](O)[C@H]2O[C@H]2C[C@](C)(N)[C@H](O)[C@H](C)O2)Oc2ccc(cc2Cl)[C@H]1O` [VANCOMYCIN]: the MIC in the assay with Streptococcus pneumoniae was 0.125 µg/mL; with Bacillus subtilis it was 0.125 µg/mL; with Escherichia coli, above 64 µg/mL; in the assay with Pseudomonas aeruginosa, above 64 µg/mL.
